Compound activity from PubChem.
S1P4 antag = antagonists of human S1P4 receptor | S1P4-expressing cells, antagonist mode, reporter read-out | AID 1510 | actives 0.26% (n = 220,000) | inhibition, % at 4.98 µM | O95977; in the data active = inhibition above about 29%
Target sequence (O95977 whole entry, looked up): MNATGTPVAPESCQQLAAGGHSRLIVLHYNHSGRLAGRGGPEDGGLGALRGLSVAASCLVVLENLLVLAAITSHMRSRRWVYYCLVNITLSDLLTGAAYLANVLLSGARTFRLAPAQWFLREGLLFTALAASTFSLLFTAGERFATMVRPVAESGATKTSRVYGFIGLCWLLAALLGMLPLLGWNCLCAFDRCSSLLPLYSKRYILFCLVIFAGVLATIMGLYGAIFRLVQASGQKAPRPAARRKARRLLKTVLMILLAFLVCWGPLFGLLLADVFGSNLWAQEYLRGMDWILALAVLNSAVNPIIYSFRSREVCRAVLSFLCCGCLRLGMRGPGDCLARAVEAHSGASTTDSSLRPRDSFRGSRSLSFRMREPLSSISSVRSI
NPY-Y1 PAM-ag = potentiates or activates human NPY-Y1 receptor. actives 0.37% (n = 220,000). activation, % at 3.6 µM. NPY-Y1 expressing cells, potentiator/agonist activation. P25929; in the data active = activation above about 33%, passing the limit was not always enough;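 note: cells stimulated with NPY at EC10 then isoproterenol at EC100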
NPY-Y2 PAM-ag = potentiates or activates human NPY-Y2 receptor. cells expressing NPY-Y2, potentiator/agonist read-out. activation, % at 3.6 µM. actives 0.45% (n = 220,000); in the data active = activation above about 27%;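 note: cells stimulated with NPY near EC25 plus isoproterenol at EC100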
S1P4 agonist = activates the human S1P4 receptor; S1P4-expressing cell line, agonist reporter assay; activation, % at 4.98 µM; actives 0.35% (n = 220,000); in the data active = activation above about 11%
NPY-Y2 antag = antagonists of human neuropeptide Y receptor Y2 | P49146 | NPY-Y2 expressing cells, antagonist mode | inhibition, % at 2.7 µM | actives 0.99% (n = 140,000); in the data active = inhibition above about 17%
NPY Y1 blocker = antagonists of human neuropeptide Y receptor Y1; P25929; HEK293-CNG Y1 cells, membrane potential fluorescence; NPY at EC95, then isoproterenol; inhibition, % at 3.6 µM; actives 1% (n = 200,000);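 active = inhibition above the campaign mean inhibition of all tested compounds plus 3 SD, cut at about 20% in these data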
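Test system – HEK293 Y1/CNG channel cell line · Also added – NPY agonist 25 nM, then isoproterenol 1 µM plus Ro 20-1724 25 µM · Compound dosing – one concentration, 3.6 µM, in 0.4% DMSO · Schedule – compound incubation 1 h at room temperature, readout 45 min post-stimulation · Technique – fluorescence, membrane potential probe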
S1P4 antag conf = confirmation of human S1P4 receptor antagonists; shares compounds with S1P4 antag; S1P4-expressing cell line, antagonist mode, reporter read-out; inhibition, % at 4.98 µM; actives 71% (n = 520); in the data active = inhibition above about 30%
S1P1 antagonist = blocks human S1P1, counter-screen for S1P4 antagonists; cell-based S1P1 antagonist counterscreen, inhibition; inhibition, % at 4.98 µM; AID 1564; actives 37% (n = 520); shares compounds with S1P4 antag; in the data active = inhibition above about 40%;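 note: receptor stimulated with S1P near its EC80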
Of the large screens only hits and unclear results are named; the others gave an inactive call (follow-up assays come after a bar, where shown). Only some compounds are listed: those with a hit (about 2.4% of all), similar ones and a draw of the others.

CN(Cc1cnccn1)Cc1ccccc1OCC(O)CN1CCc2ccccc2C1 (configuration not stated)	none (no result: NPY-Y2 antag)
Cc1cc(NC2CCCCC2)nc2ccccc12	S1P4 antag 30.3 (no result: NPY-Y2 antag) | S1P4 antag conf inactive | S1P1 antagonist 55.1
CC(C)CCNC(=S)NC1CCCC1	none
Cc1ccc(-n2c(SCC3CNC(=O)O3)nnc2-c2ccccc2)cc1C (configuration not stated)	none
Cc1ccc(N/C(N)=N/c2nc(C)cc(N3CCCCC3)n2)c(C)c1	S1P4 antag 44.7 (no result: NPY-Y2 antag) | S1P4 antag conf 44.9 | S1P1 antagonist inactive
O=[N+]([O-])c1ccc(N=Nc2c(Cl)cc(O)cc2Cl)cc1	S1P4 antag 30.9, NPY-Y1 PAM-ag 66.8, NPY-Y2 PAM-ag 64.9 (no result: NPY-Y2 antag, NPY Y1 blocker) | S1P4 antag conf 67.3 | S1P1 antagonist inactive
Cc1c(C)n(C)c2ccc(C(=O)Nc3cccc4ccccc34)cc12	S1P4 antag 44.3 | S1P4 antag conf 46.3 | S1P1 antagonist inactive
CCn1c2ccccc2c2cc(NC(=O)N3CCOCC3)ccc21	none
CCOC(=O)COc1ccc(S(=O)(=O)N2CCN(c3ccccc3F)CC2)cc1	S1P4 antag 36.1 | S1P4 antag conf inactive | S1P1 antagonist inactive
CCN(CC)c1ccc2c(Cl)c(Br)c(=O)oc2c1	S1P4 antag 53.1 | S1P4 antag conf 104.2 | S1P1 antagonist 74.2
O=c1cc(O)c2c(=O)n(Cc3ccccc3)c3ccccc3c2o1	S1P4 antag 89.1 (no result: NPY-Y2 antag) | S1P4 antag conf inactive | S1P1 antagonist inactive
Cc1nnc(NC(=O)CSc2ccc3nnc(-c4cccnc4)n3n2)s1	none (no result: NPY-Y2 antag)
CCOc1cc(CNCCc2ccc(S(N)(=O)=O)cc2)ccc1OCc1ccc(Cl)cc1	S1P4 antag 36.6 | S1P4 antag conf 39.9 | S1P1 antagonist inactive
Cc1ccc(NC(=O)CN(C)C2CCCCC2)cc1Br	S1P4 antag 31.6 (no result: NPY-Y2 antag) | S1P4 antag conf inactive | S1P1 antagonist inactive
S=c1nc[nH]c2c1[nH]c1ccc(Cl)cc12	none (no result: NPY-Y2 antag, NPY Y1 blocker)
CCCCn1c(=O)c2c(O)cc(=O)oc2c2ccccc21	none
O=C(NCc1cccs1)C1CC(c2ccc(Cl)cc2)=NO1 (configuration not stated)	none (no result: NPY-Y2 antag)
CCOc1ccc(-c2c(C(=O)N/N=C/c3ccc(OC)cc3)nnn2-c2nonc2N)cc1	none
Cn1cc([N+](=O)[O-])c(C(=O)Nc2cc(Oc3ccccc3)cc([N+](=O)[O-])c2)n1	S1P4 antag 37.1 | S1P4 antag conf 111.4 | S1P1 antagonist inactive
CC(=O)n1cc(N(C(=O)CCl)c2ccc(C)cc2)c2ccccc21	S1P4 antag 29.1 (no result: NPY-Y2 antag, NPY Y1 blocker) | S1P4 antag conf 106.2 | S1P1 antagonist 45.4
O=C(OCc1ccc(F)cc1)c1ccc2ccccc2n1	none (no result: NPY-Y2 antag)
CCOc1ccc(-c2csc(NC(=O)CSC3=NC(=O)CN3C(C)=O)n2)c2ccccc12	none
COc1ccc(N=C2C(=Nc3ccc(OC)cc3)N(c3ccc(OC)cc3)C(=S)N2C)cc1	S1P4 antag 34.6 | S1P4 antag conf 38.4 | S1P1 antagonist inactive
CCCN(CCC)c1cc(Cl)nc(N)n1	none (no result: NPY-Y2 antag)
O=C(Cn1cncn1)N/N=C/c1ccc(Cl)cc1	none
COC(=O)C(C)N(C(=O)c1ccc(Cl)cc1)c1c(C)cccc1C (configuration not stated)	none
Cc1cccc(NC(=O)C2CCCN(C(=O)NC3CCCCC3)C2)c1C (configuration not stated)	S1P4 antag 35.8 | S1P4 antag conf inactive | S1P1 antagonist inactive
CC1Cn2c(nnc2-c2cc3ccccc3cc2O)S1 (configuration not stated)	S1P4 antag 33.7 | S1P4 antag conf inactive | S1P1 antagonist inactive
COC(=O)c1ccc2c(c1)C(C)(C)C(/C=C/c1ccccc1O)=[N+]2C	S1P4 antag 37.0 | S1P4 antag conf 115.9 | S1P1 antagonist 82.3
O=S(=O)(Nc1ncn[nH]1)c1ccc2ccccc2c1	none
Cc1ccccc1NC(=S)N(CCN1CCCCCC1)Cc1cccs1	none (no result: NPY-Y2 antag)
